Our source for the MIC values is ChEMBL document CHEMBL1140345, “Conformational constraint in oxazolidinone antibacterials. Synthesis and structure-activity studies of (azabicyclo[3.1.0]hexylphenyl)oxazolidinones” (2005).

In brackets after ≈: the same amount, converted by molar mass.

One assay deals with Enterococcus faecalis. The experiment in a line: Minimum inhibitory concentration against Enterococcus faecalis UC9217. It counts as functional. An outline of the steps:
(§1)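 Broth microdilution MIC following the NCCLS M7-A4 approved standard for dilution susceptibility testing of aerobically growing bacteria. The method is taken as accurate to within one dilution.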

For the next assay, the system named is Streptococcus pneumoniae. Description: Minimum inhibitory concentration against penicillin-susceptible Streptococcus pneumoniae UC9912. As to conditions: Streptococcus pneumoniae; read-out: MIC. Type of assay: functional. An outline of the steps: as §1
Assay [1] deals with Staphylococcus aureus. The experiment in a line: Minimum inhibitory concentration against methicillin, ciprofloxacin, rifampin, imipenem-resistant Staphylococcus aureus UC12673. Type of assay: functional. An outline of the steps:
(§2)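 MIC determined by standard broth microdilution following the NCCLS M7-A4 approved standard for dilution susceptibility testing of aerobically growing bacteria.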

For assay [2], the system named is Staphylococcus epidermidis. Description: Minimum inhibitory concentration against methicillin-resistant Staphylococcus epidermidis UC12084.
Assay [3] deals with Staphylococcus aureus. Description: Minimum inhibitory concentration against methicillin-susceptible Staphylococcus aureus UC9213. Type of assay: functional. An outline of the steps: as §2
Assay [4] deals with Haemophilus influenzae. The experiment in a line: Minimum inhibitory concentration against ampicillin-reisitant Haemophilus influenzae UC30063. Type of assay: functional. As to conditions: Haemophilus influenzae; read-out: MIC. An outline of the steps:
as §1

Assay [5] relates to Staphylococcus aureus. Description: Minimum inhibitory concentration against methicillin-susceptible Staphylococcus aureus UC9213; Range is 2-4 ug/mL. It counts as functional. Put shortly:
as §2

In the next assay the test system is Escherichia coli. Description: Minimum inhibitory concentration against Escherichia coli UC6674. Type of assay: functional. Put shortly: as §1
Assay [6] deals with Haemophilus influenzae. The experiment in a line: Minimum inhibitory concentration against ampicillin-reisitant Haemophilus influenzae UC30063; Range is 8-16 ug/mL. Type of assay: functional. An outline of the steps:
as §2

The test system of assay [7] is Staphylococcus epidermidis. Description: Minimum inhibitory concentration against methicillin-resistant Staphylococcus epidermidis UC12084; Range is 0.5-1 ug/mL.
Assay [8] relates to Staphylococcus epidermidis. The experiment in a line: Minimum inhibitory concentration against methicillin-resistant Staphylococcus epidermidis UC12084; Range is from 0.5-1 ug/mL.
Assay [9] concerns Haemophilus influenzae. The experiment in a line: Minimum inhibitory concentration against ampicillin-reisitant Haemophilus influenzae UC30063; Range is from 4-8 ug/mL. Type of assay: functional. An outline of the steps: as §1
Another assay concerns Moraxella catarrhalis. Description: Minimum inhibitory concentration Moraxella catarrhalis. It counts as functional. Put shortly:
as §1

For `CC(=O)NC[C@H]1CN(c2cc(F)c(N3C[C@@H]4[C@H](C3)[C@H]4C(=O)Nc3nccs3)c(F)c2)C(=O)O1`, the MIC against Enterococcus faecalis was 0.5 µg/mL (≈ 1.05 µM); with Streptococcus pneumoniae, 0.13 µg/mL (≈ 0.272 µM); in the assay on Staphylococcus aureus [1] it was 1 µg/mL (≈ 2.09 µM); in assay [2], 0.25 µg/mL (≈ 0.524 µM); in the assay on Staphylococcus aureus [3], 2 µg/mL (≈ 4.19 µM); in the assay with Haemophilus influenzae [4] it was over 64 µg/mL.

On to `CC(=O)NC[C@H]1CN(c2ccc(N3C[C@@H]4[C@@H](N)[C@@H]4C3)c(F)c2)C(=O)O1`, for which the MIC in the assay with Staphylococcus aureus [5] was 4 µg/mL (≈ 11.5 µM); against Escherichia coli, 32 µg/mL (≈ 91.9 µM); in the assay with Enterococcus faecalis it was 4 µg/mL (≈ 11.5 µM); with Streptococcus pneumoniae it was 1 µg/mL (≈ 2.87 µM); in the assay with Staphylococcus aureus [1], 4 µg/mL (≈ 11.5 µM); in the assay with Haemophilus influenzae [6], 16 µg/mL (≈ 45.9 µM). This molecule also displayed an MIC in [7] of 1 µg/mL (≈ 2.87 µM).

With `CC(=O)NC[C@H]1CN(c2cc(F)c(N3C[C@@H]4[C@H](C3)[C@H]4C(=O)NCc3ccco3)c(F)c2)C(=O)O1`, the MIC in the assay on Enterococcus faecalis was 1 µg/mL (≈ 2.11 µM); in the assay with Streptococcus pneumoniae it was 0.5 µg/mL (≈ 1.05 µM); against Staphylococcus aureus [1], 2 µg/mL (≈ 4.22 µM); in [2], 1 µg/mL (≈ 2.11 µM); against Staphylococcus aureus [3] it was 2 µg/mL (≈ 4.22 µM); in the assay with Haemophilus influenzae [4] it was over 64 µg/mL.

For the molecule `CNC(=O)[C@H]1[C@@H]2CN(c3c(F)cc(N4C[C@H](CNC(C)=O)OC4=O)cc3F)C[C@@H]21`, the MIC was over 64 µg/mL against Escherichia coli; 1 µg/mL (≈ 2.45 µM) against Enterococcus faecalis; 0.5 µg/mL (≈ 1.22 µM) with Streptococcus pneumoniae; 2 µg/mL (≈ 4.9 µM) in the assay on Staphylococcus aureus [1]; 1 µg/mL (≈ 2.45 µM) in assay [2]; 2 µg/mL (≈ 4.9 µM) in the assay on Staphylococcus aureus [3]. Moreover, the MIC with Haemophilus influenzae [4] was 16 µg/mL (≈ 39.2 µM).

`CC(=O)NC[C@H]1CN(c2cc(F)c(N3C[C@@H]4[C@H](C3)[C@H]4C(=O)NO)c(F)c2)C(=O)O1`: the MIC in the assay on Escherichia coli is over 64 µg/mL; with Enterococcus faecalis it was 2 µg/mL (≈ 4.87 µM); with Streptococcus pneumoniae, 1 µg/mL (≈ 2.44 µM); in the assay on Staphylococcus aureus [1], 4 µg/mL (≈ 9.75 µM); in assay [2], 2 µg/mL (≈ 4.87 µM); with Staphylococcus aureus [3], 4 µg/mL (≈ 9.75 µM). In addition, the MIC in the assay with Haemophilus influenzae [4] turned out to be 32 µg/mL (≈ 78 µM).

As to `CC(=O)NC[C@H]1CN(c2cc(F)c(N3C[C@@H]4[C@H](C3)[C@H]4C(=O)Nc3ccc4c(c3)OCO4)c(F)c2)C(=O)O1`, the MIC is 1 µg/mL (≈ 1.94 µM) in the assay with Enterococcus faecalis; 0.5 µg/mL (≈ 0.972 µM) with Streptococcus pneumoniae; 1 µg/mL (≈ 1.94 µM) in the assay with Staphylococcus aureus [1]; 0.5 µg/mL (≈ 0.972 µM) in assay [2]; 1 µg/mL (≈ 1.94 µM) against Staphylococcus aureus [3]; over 64 µg/mL in the assay with Haemophilus influenzae [4].

`CC(=O)NC[C@H]1CN(c2cc(F)c(N3C[C@@H]4[C@H](C3)[C@H]4C(=O)O)c(F)c2)C(=O)O1`: the MIC is over 64 µg/mL against Escherichia coli; 1 µg/mL (≈ 2.53 µM) in the assay with Enterococcus faecalis; 1 µg/mL (≈ 2.53 µM) in the assay with Streptococcus pneumoniae; 1 µg/mL (≈ 2.53 µM) in assay [8]; 1 µg/mL (≈ 2.53 µM) against Staphylococcus aureus [1]; 2 µg/mL (≈ 5.06 µM) with Staphylococcus aureus [3]. This molecule displayed an MIC with Haemophilus influenzae [9] of 8 µg/mL (≈ 20.2 µM).

Consider `N[C@@H]1[C@H]2CN(c3c(F)cc(N4C[C@H](CNC(=O)C(Cl)Cl)OC4=O)cc3F)C[C@@H]12`, for which the MIC against Enterococcus faecalis worked out at 2 µg/mL (≈ 4.59 µM); with Streptococcus pneumoniae, 0.5 µg/mL (≈ 1.15 µM); in the assay with Staphylococcus aureus [1], 2 µg/mL (≈ 4.59 µM); in [2], 2 µg/mL (≈ 4.59 µM); against Staphylococcus aureus [3] it was 4 µg/mL (≈ 9.19 µM); with Haemophilus influenzae [4], 4 µg/mL (≈ 9.19 µM).

Take `CC(=O)NC[C@H]1CN(c2ccc(N3C[C@H]4C[C@H]4C3)c(F)c2)C(=O)O1`: the MIC is over 64 µg/mL against Escherichia coli; 2 µg/mL (≈ 6 µM) against Enterococcus faecalis; 1 µg/mL (≈ 3 µM) in the assay with Streptococcus pneumoniae; 2 µg/mL (≈ 6 µM) in the assay on Staphylococcus aureus [1]; 1 µg/mL (≈ 3 µM) in [2]; 2 µg/mL (≈ 6 µM) in the assay with Staphylococcus aureus [3]. The MIC in the assay with Haemophilus influenzae [4] is 32 µg/mL (≈ 96 µM).

Consider `CC(=O)NC[C@H]1CN(c2ccc(N3CCOCC3)c(F)c2)C(=O)O1` [LINEZOLID], for which the MIC against Moraxella catarrhalis is 4 µg/mL (≈ 11.9 µM); in the assay on Escherichia coli, over 64 µg/mL; in [2] it was 1 µg/mL (≈ 2.96 µM); against Haemophilus influenzae [6], 16 µg/mL (≈ 47.4 µM).

On to `CC(=O)NC[C@H]1CN(c2ccc(N3C[C@@H]4[C@H](C3)[C@H]4C(=O)O)c(F)c2)C(=O)O1`, for which the MIC against Escherichia coli is over 64 µg/mL; against Enterococcus faecalis, 4 µg/mL (≈ 10.6 µM); with Streptococcus pneumoniae, 4 µg/mL (≈ 10.6 µM); with Staphylococcus aureus [1] it was 4 µg/mL (≈ 10.6 µM); in assay [2], 2 µg/mL (≈ 5.3 µM); with Staphylococcus aureus [3], 8 µg/mL (≈ 21.2 µM). Further, the MIC in the assay on Haemophilus influenzae [4] was determined as 16 µg/mL (≈ 42.4 µM).

As for `COc1ccc(NC(=O)[C@H]2[C@@H]3CN(c4c(F)cc(N5C[C@H](CNC(C)=O)OC5=O)cc4F)C[C@@H]32)cn1`, the MIC against Enterococcus faecalis is 1 µg/mL (≈ 1.99 µM); in the assay with Streptococcus pneumoniae, 0.5 µg/mL (≈ 0.997 µM); against Staphylococcus aureus [1], 2 µg/mL (≈ 3.99 µM); in assay [2] it was 1 µg/mL (≈ 1.99 µM); with Staphylococcus aureus [3], 2 µg/mL (≈ 3.99 µM); in the assay on Haemophilus influenzae [4], over 64 µg/mL.
